Experimental findings from ChEMBL document CHEMBL1154832, “Synthesis and antitumor activity of new dihydropyridine thioglycosides and their corresponding dehydrogenated forms” (Eur J Med Chem, 2010) are described below.

The test system of the first data set is HeLa. The experiment in a line: Antitumor activity against human HeLa cells xenografted in Swiss albino mouse assessed as increase in life span at 10 ug/kg, ip for 10 consecutive days relative to control. In kind it is functional.
Conditions: not given
In a few lines: (§1)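 Male Swiss albino mice (20 ± 2 g), acclimatised one week at 25–27 °C, 12 h light/dark. Ascites tumour established by i.p. inoculation of 1 × 10⁶ viable cells. Dosing began 24 h after inoculation, i.p. daily for 10 consecutive days. DMSO vehicle control group; cisplatine 2 mg/kg i.p. for 10 days as reference. Survival time recorded and % increase in life span derived; mean ± SE, n = 10 mice.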
For `CC(=O)O[C@H]1O[C@@H](SC2=C(C#N)C(c3ccc([N+](=O)[O-])cc3)C(C#N)=C(N)N2)[C@H](OC(C)=O)[C@@H](OC(C)=O)[C@@H]1OC(=O)O` (stereo not given in full), the Activity amounted to 27%.
As for `N#Cc1c(N)nc(S[C@@H]2O[C@H](O)[C@@H](O)[C@H](O)[C@H]2O)c(C#N)c1-c1ccc2ccccc2c1`, the Activity amounted to 51%.
Same read-out and setting: next, `COc1ccc(-c2c(C#N)c(N)nc(S[C@@H]3O[C@H](O)[C@H](O)[C@H](O)[C@H]3O)c2C#N)cc1`: 47%.
As for `CC(=O)O[C@H]1O[C@@H](Sc2nc(N)c(C#N)c(-c3ccc(Br)cc3)c2C#N)[C@H](OC(C)=O)[C@@H](OC(C)=O)[C@@H]1OC(C)=O`, the Activity is given as 46%.
Same read-out and setting: the figure for `CC(=O)O[C@H]1O[C@@H](SC2=C(C#N)C(c3ccc(Br)cc3)C(C#N)=C(N)N2)[C@H](OC(C)=O)[C@@H](OC(C)=O)[C@@H]1OC(=O)O` (stereo not given in full) is 29%.
Same read-out and setting: next, `CC(=O)O[C@H]1O[C@@H](SC2=C(C#N)C(c3ccc4ccccc4c3)C(C#N)=C(N)N2)[C@H](OC(C)=O)[C@@H](OC(C)=O)[C@H]1OC(=O)O` (stereo not given in full): 31%; `COc1ccc(C2C(C#N)=C(N)NC(S[C@@H]3O[C@H](OC(C)=O)[C@@H](OC(=O)O)[C@H](OC(C)=O)[C@H]3OC(C)=O)=C2C#N)cc1` (stereo not given in full): 25%; `CC(=O)O[C@H]1O[C@@H](SC2=C(C#N)C(c3ccccc3)C(C#N)=C(N)N2)[C@H](OC(C)=O)[C@@H](OC(C)=O)[C@@H]1OC(=O)O` (stereo not given in full): 30%.
On to `N#Cc1c(N)nc(S[C@@H]2O[C@H](O)[C@H](O)[C@H](O)[C@H]2O)c(C#N)c1-c1ccc2ccccc2c1`, for which the Activity came out at 53%.
As for `CC(=O)O[C@H]1O[C@@H](Sc2nc(N)c(C#N)c(-c3ccccc3)c2C#N)[C@H](OC(C)=O)[C@@H](OC(C)=O)[C@H]1OC(C)=O`, the Activity was 38%.

In a further data set the test system is HepG2. Description: Antitumor activity against human HepG2 cells xenografted in Swiss albino mouse assessed as increase in life span at 10 ug/kg, ip for 10 consecutive days relative to control.
Conditions: not given
In kind it is functional. In a few lines: as §1
For the compound `CC(=O)O[C@H]1O[C@@H](SC2=C(C#N)C(c3ccc([N+](=O)[O-])cc3)C(C#N)=C(N)N2)[C@H](OC(C)=O)[C@@H](OC(C)=O)[C@@H]1OC(=O)O` (stereo not given in full), the Activity is recorded as 34%.
On the same count and under the same terms, the figure for `N#Cc1c(N)nc(S[C@@H]2O[C@H](O)[C@@H](O)[C@H](O)[C@H]2O)c(C#N)c1-c1ccc2ccccc2c1` is 58%; for `COc1ccc(-c2c(C#N)c(N)nc(S[C@@H]3O[C@H](O)[C@H](O)[C@H](O)[C@H]3O)c2C#N)cc1` it is 56%.
Same read-out and setting: next, `CC(=O)O[C@H]1O[C@@H](Sc2nc(N)c(C#N)c(-c3ccc(Br)cc3)c2C#N)[C@H](OC(C)=O)[C@@H](OC(C)=O)[C@@H]1OC(C)=O`: 48%; `CC(=O)O[C@H]1O[C@@H](SC2=C(C#N)C(c3ccc(Br)cc3)C(C#N)=C(N)N2)[C@H](OC(C)=O)[C@@H](OC(C)=O)[C@@H]1OC(=O)O` (stereo not given in full): 31%.
Still for that read-out and setting: the figure for `CC(=O)O[C@H]1O[C@@H](SC2=C(C#N)C(c3ccc4ccccc4c3)C(C#N)=C(N)N2)[C@H](OC(C)=O)[C@@H](OC(C)=O)[C@H]1OC(=O)O` (stereo not given in full) is 38%; for `COc1ccc(C2C(C#N)=C(N)NC(S[C@@H]3O[C@H](OC(C)=O)[C@@H](OC(=O)O)[C@H](OC(C)=O)[C@H]3OC(C)=O)=C2C#N)cc1` (stereo not given in full) it is 39%.
For `CC(=O)O[C@H]1O[C@@H](SC2=C(C#N)C(c3ccccc3)C(C#N)=C(N)N2)[C@H](OC(C)=O)[C@@H](OC(C)=O)[C@@H]1OC(=O)O` (stereo not given in full), the Activity was found to be 29%.
Turning to `N#Cc1c(N)nc(S[C@@H]2O[C@H](O)[C@H](O)[C@H](O)[C@H]2O)c(C#N)c1-c1ccc2ccccc2c1`, the Activity is 57%.
The same measure, in the same setting: next, `CC(=O)O[C@H]1O[C@@H](Sc2nc(N)c(C#N)c(-c3ccccc3)c2C#N)[C@H](OC(C)=O)[C@@H](OC(C)=O)[C@H]1OC(C)=O`: 43%.

The test system of another data set is Mus musculus. The experiment in a line: Acute toxicity in ip dosed Swiss albino mouse xenografted with human HepG2 cells assessed as mortality measured up to two weeks. In kind it is organism-based. The settings on record: in vivo. In a few lines:
(§2)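 Adult Swiss albino mice fasted 12 h, randomised into groups of 10. Single i.p. administration at graded doses, 1 ml/kg body weight; controls received vehicle alone. Food and water given immediately after dosing. Mortality followed for up to two weeks. LD50 taken as the dose giving 50% mortality.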
`CC(=O)O[C@H]1O[C@@H](SC2=C(C#N)C(c3ccc([N+](=O)[O-])cc3)C(C#N)=C(N)N2)[C@H](OC(C)=O)[C@@H](OC(C)=O)[C@@H]1OC(=O)O` (stereo not given in full): the LD50 came to 0.085 mg/kg.
The same measure, in the same setting: next, `N#Cc1c(N)nc(S[C@@H]2O[C@H](O)[C@@H](O)[C@H](O)[C@H]2O)c(C#N)c1-c1ccc2ccccc2c1`: 0.13 mg/kg; `COc1ccc(-c2c(C#N)c(N)nc(S[C@@H]3O[C@H](O)[C@H](O)[C@H](O)[C@H]3O)c2C#N)cc1`: 0.115 mg/kg; `CC(=O)O[C@H]1O[C@@H](Sc2nc(N)c(C#N)c(-c3ccc(Br)cc3)c2C#N)[C@H](OC(C)=O)[C@@H](OC(C)=O)[C@@H]1OC(C)=O`: 0.065 mg/kg.
The same measure, in the same setting: next, `CC(=O)O[C@H]1O[C@@H](SC2=C(C#N)C(c3ccc(Br)cc3)C(C#N)=C(N)N2)[C@H](OC(C)=O)[C@@H](OC(C)=O)[C@@H]1OC(=O)O` (stereo not given in full): 0.09 mg/kg.
Still for that read-out and setting: next, `CC(=O)O[C@H]1O[C@@H](SC2=C(C#N)C(c3ccc4ccccc4c3)C(C#N)=C(N)N2)[C@H](OC(C)=O)[C@@H](OC(C)=O)[C@H]1OC(=O)O` (stereo not given in full): 0.065 mg/kg.
With `COc1ccc(C2C(C#N)=C(N)NC(S[C@@H]3O[C@H](OC(C)=O)[C@@H](OC(=O)O)[C@H](OC(C)=O)[C@H]3OC(C)=O)=C2C#N)cc1` (stereo not given in full), the LD50 turned out to be 0.15 mg/kg.
`CC(=O)O[C@H]1O[C@@H](SC2=C(C#N)C(c3ccccc3)C(C#N)=C(N)N2)[C@H](OC(C)=O)[C@@H](OC(C)=O)[C@@H]1OC(=O)O` (stereo not given in full): the LD50 is 0.08 mg/kg.
Same read-out and setting: next, `N#Cc1c(N)nc(S[C@@H]2O[C@H](O)[C@H](O)[C@H](O)[C@H]2O)c(C#N)c1-c1ccc2ccccc2c1`: 0.145 mg/kg; `CC(=O)O[C@H]1O[C@@H](Sc2nc(N)c(C#N)c(-c3ccccc3)c2C#N)[C@H](OC(C)=O)[C@@H](OC(C)=O)[C@H]1OC(C)=O`: 0.065 mg/kg.

Another data set concerns Mus musculus. The experiment in a line: Acute toxicity in ip dosed Swiss albino mouse inoculated with human HeLa cells assessed as mortality measured up to two weeks. Type of data set: organism-based. The settings on record: in vivo. In a few lines:
as §2
`CC(=O)O[C@H]1O[C@@H](SC2=C(C#N)C(c3ccc([N+](=O)[O-])cc3)C(C#N)=C(N)N2)[C@H](OC(C)=O)[C@@H](OC(C)=O)[C@@H]1OC(=O)O` (stereo not given in full): the 50% lethal dose (LD50) amounted to 0.07 mg/kg.
Same read-out and setting: next, `N#Cc1c(N)nc(S[C@@H]2O[C@H](O)[C@@H](O)[C@H](O)[C@H]2O)c(C#N)c1-c1ccc2ccccc2c1`: 0.11 mg/kg.
Same read-out and setting: the figure for `COc1ccc(-c2c(C#N)c(N)nc(S[C@@H]3O[C@H](O)[C@H](O)[C@H](O)[C@H]3O)c2C#N)cc1` is 0.13 mg/kg; for `CC(=O)O[C@H]1O[C@@H](Sc2nc(N)c(C#N)c(-c3ccc(Br)cc3)c2C#N)[C@H](OC(C)=O)[C@@H](OC(C)=O)[C@@H]1OC(C)=O` it is 0.075 mg/kg; for `CC(=O)O[C@H]1O[C@@H](SC2=C(C#N)C(c3ccc(Br)cc3)C(C#N)=C(N)N2)[C@H](OC(C)=O)[C@@H](OC(C)=O)[C@@H]1OC(=O)O` (stereo not given in full) it is 0.09 mg/kg.
The same measure, in the same setting: the figure for `CC(=O)O[C@H]1O[C@@H](SC2=C(C#N)C(c3ccc4ccccc4c3)C(C#N)=C(N)N2)[C@H](OC(C)=O)[C@@H](OC(C)=O)[C@H]1OC(=O)O` (stereo not given in full) is 0.07 mg/kg; for `COc1ccc(C2C(C#N)=C(N)NC(S[C@@H]3O[C@H](OC(C)=O)[C@@H](OC(=O)O)[C@H](OC(C)=O)[C@H]3OC(C)=O)=C2C#N)cc1` (stereo not given in full) it is 0.16 mg/kg; for `CC(=O)O[C@H]1O[C@@H](SC2=C(C#N)C(c3ccccc3)C(C#N)=C(N)N2)[C@H](OC(C)=O)[C@@H](OC(C)=O)[C@@H]1OC(=O)O` (stereo not given in full) it is 0.075 mg/kg.
For the compound `N#Cc1c(N)nc(S[C@@H]2O[C@H](O)[C@H](O)[C@H](O)[C@H]2O)c(C#N)c1-c1ccc2ccccc2c1`, the LD50 amounted to 0.125 mg/kg.
On the same count and under the same terms, next, `CC(=O)O[C@H]1O[C@@H](Sc2nc(N)c(C#N)c(-c3ccccc3)c2C#N)[C@H](OC(C)=O)[C@@H](OC(C)=O)[C@H]1OC(C)=O`: 0.06 mg/kg.
